The list is not random: actives were taken first. Their share in the collection is about 1.9%.
ARFGAP1 inhibitor: inhibitors of rat ARFGAP1 GAP activity, primary screen, biochemical, fluorescence polarization, GDP tracer | ADP-ribosylation factor GTPase-activating protein 1 (Rattus norvegicus), Q62848 | Arfgap1-stimulated ARF1 GTP hydrolysis, GDP FP detection | inhibition, % at 16.5 µM | 360,000 tested, 0.26% active | AID 651572, 2012;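 active = inhibition above a per-plate limit, mean inhibition of low control wells plus 3 SD, cut at about 25% in these data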;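 also: 0% = DMSO wells with enzyme and 100% = wells lacking Arfgap1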
Target sequence (Q62848 1-136 limits assumed): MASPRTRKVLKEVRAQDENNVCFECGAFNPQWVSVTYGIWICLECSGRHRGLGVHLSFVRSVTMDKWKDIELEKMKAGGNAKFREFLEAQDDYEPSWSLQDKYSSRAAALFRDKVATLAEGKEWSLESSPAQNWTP
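Material: rat Arfgap1 GAP domain (His6, aa 1-136), purified enzyme. Also added: human ARF1(Δ1-17)-GTP substrate. Compound dosing: 16.5 µM single point, 1.26% DMSO. Timing: enzyme reaction 120 min at 25 °C after 20 min preincubation. Signal: GDP detection by fluorescence polarization. Read-out basis: percent inhibition of GAP-stimulated GDP formation, scaled between DMSO and no-Arfgap1 medians.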
PLC-beta3 inh: human PLC-beta3 inhibitors, primary screen, biochemical, fluorescence. inhibition, % at 12.2 µM. AID 720704, 2013. 370,000 tested, 0.18% active. Purified PLC-beta3, fluorogenic substrate. 1-phosphatidylinositol 4,5-bisphosphate phosphodiesterase beta-3 (Homo sapiens), Q01970; in the data active = inhibition above about 11%;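 also: 0% = median of compound wells on plate and 100% = full blocker control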
ASAP1 inh: inhibitors of human ASAP1 ArfGAP activity, primary screen, biochemical, fluorescence polarization; inhibition, % at 16.5 µM; Arf-GAP with SH3 domain, ANK repeat and PH domain-containing protein 1 (Homo sapiens), …; AID 624377, 2012; 360,000 tested, 0.19% active; ASAP1-stimulated ARF1 GTP hydrolysis, GDP FP detection; in the data active = inhibition above about 25%;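 also: 0% = vehicle with enzyme and substrate and 100% = no enzyme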
sPLA2-III inh: human group III sPLA2 inhibitors, primary screen, biochemical, QFRET, BODIPY PC-A2 liposome substrate. Group 3 secretory phospholipase A2 (Homo sapiens), Q9NZ20. QFRET BODIPY PC-A2 liposome hydrolysis, fluorescence. inhibition, % at 12.2 µM. 370,000 tested, 0.56% active. AID 743126, 2013;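 active = inhibition above mean plus 3 SD of compounds lying within the high and low control bounds, cut at about 19% in these data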;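 also: 0% = median of test compound wells and 100% = no enzyme DMSO wells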
Target sequence (Q9NZ20 whole entry, looked up): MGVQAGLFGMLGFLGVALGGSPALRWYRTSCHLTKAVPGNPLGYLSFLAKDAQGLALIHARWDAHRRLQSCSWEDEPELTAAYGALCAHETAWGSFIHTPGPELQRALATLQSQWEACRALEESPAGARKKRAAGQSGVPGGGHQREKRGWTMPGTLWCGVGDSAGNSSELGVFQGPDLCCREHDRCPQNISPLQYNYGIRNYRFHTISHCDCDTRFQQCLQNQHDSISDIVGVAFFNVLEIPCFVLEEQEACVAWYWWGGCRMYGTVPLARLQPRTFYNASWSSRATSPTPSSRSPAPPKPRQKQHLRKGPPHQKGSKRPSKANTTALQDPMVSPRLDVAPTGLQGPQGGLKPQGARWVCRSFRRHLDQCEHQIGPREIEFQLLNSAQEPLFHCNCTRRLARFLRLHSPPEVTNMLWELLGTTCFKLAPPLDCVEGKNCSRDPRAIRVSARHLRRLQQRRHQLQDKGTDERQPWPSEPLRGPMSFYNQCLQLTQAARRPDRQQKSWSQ
PLC-gamma1 inh: PLC-gamma1 enzyme inhibitors, primary screen, biochemical, fluorescence, purified enzyme | fluorogenic substrate | inhibition, % at 12.2 µM | 370,000 tested, 0.84% active; in the data active = inhibition above about 9.5%
Active calls of the source: *.

Results for COCC(=O)OC1CCn2c1nc1c2C(=O)C(C)=C(NC(C)=O)C1=O (stereo not given) ?
ARFGAP1 inhibitor: -14; PLC-beta3 inh: 6; ASAP1 inh: 22; sPLA2-III inh: -5; PLC-gamma1 inh: 14*

Results for COC(=O)c1ccc(=O)c2nc3/c(=C/O)c(O)cc(=O)c3[nH]c12 ?
ARFGAP1 inhibitor: -18; PLC-beta3 inh: 8; ASAP1 inh: 1; sPLA2-III inh: 6; PLC-gamma1 inh: 11*

How did C=CC[C@@H](Cc1ccc(F)cc1)C(=O)OC[C@@H]1CCCN1C(=O)[C@H](CC=C)CC(=O)N[C@H](CO)Cc1ccccc1 do in these assays?
ARFGAP1 inhibitor: -2; PLC-beta3 inh: 12*; ASAP1 inh: 5; sPLA2-III inh: -49; PLC-gamma1 inh: 9.7*

Results for O=c1ccc(-c2n[nH]c(=S)n2-c2ccc(F)c(Cl)c2)n[nH]1 ?
ARFGAP1 inhibitor: 4; PLC-beta3 inh: -3; ASAP1 inh: 8; sPLA2-III inh: 7; PLC-gamma1 inh: 1

How did CCOc1ccc(NC(=S)Nc2ccc(OC)cc2)cc1 do in these assays?
ARFGAP1 inhibitor: -6; PLC-beta3 inh: -4; ASAP1 inh: -4; sPLA2-III inh: 8; PLC-gamma1 inh: -2

Results for Cc1ccc(NC(=O)CN(C)C(=O)CSc2nccn2C)cc1 ?
ARFGAP1 inhibitor: -8; PLC-beta3 inh: 7; ASAP1 inh: -10; sPLA2-III inh: -2; PLC-gamma1 inh: 14*

What do the screens show for `Cc1ccc(-n2ncc(C(=O)Nc3cc(Cl)cc(Cl)c3)c2C2CCNCC2)cc1C`?
ARFGAP1 inhibitor: -3; PLC-beta3 inh: 2; ASAP1 inh: -5; sPLA2-III inh: -19; PLC-gamma1 inh: 9.8*

Results for CN(Cc1cn(CC2CCCCC2)nn1)S(=O)(=O)c1ccccc1Br ?
PLC-beta3 inh: 1; sPLA2-III inh: -2; PLC-gamma1 inh: 0

How did O=C(Nc1ccc(Cl)c(Cl)c1)C1CCCN1S(=O)(=O)c1cccc2cccnc12 (stereo not given) do in these assays?
PLC-beta3 inh: 0; sPLA2-III inh: -6; PLC-gamma1 inh: 4

What do the screens show for `O=C1C(=Cc2ccco2)CCC1=Cc1ccco1`?
ARFGAP1 inhibitor: -26; PLC-beta3 inh: -4; ASAP1 inh: -13; sPLA2-III inh: -4; PLC-gamma1 inh: 11*

How did Cn1cc(P(=S)(N2CCOCC2)N2CCOCC2)cc1P(=O)(N1CCOCC1)N1CCOCC1 do in these assays?
ARFGAP1 inhibitor: -1; PLC-beta3 inh: -4; ASAP1 inh: -8; sPLA2-III inh: 7; PLC-gamma1 inh: 18*

How did Fc1ccc2nc(Nc3nc4cc5c(cc4s3)OCO5)sc2c1 do in these assays?
ARFGAP1 inhibitor: 5; PLC-beta3 inh: -16; ASAP1 inh: 12; sPLA2-III inh: 8; PLC-gamma1 inh: -8

How did O=C(OCc1ccccc1)c1ccc(NCc2cc(O)ccc2O)cc1 do in these assays?
ARFGAP1 inhibitor: 10; PLC-beta3 inh: -6; ASAP1 inh: 9; sPLA2-III inh: 26*; PLC-gamma1 inh: -5

Results for CCN(CC)C(=O)CC[C@H]1CC[C@]2(CCCN(CC3CC3)C2)O1 ?
PLC-beta3 inh: 0; sPLA2-III inh: 5; PLC-gamma1 inh: 2

What do the screens show for `CCOC(=O)/C=C(\C)Sc1cc(O)c2ccccc2c1O`?
ARFGAP1 inhibitor: 21; PLC-beta3 inh: -4; ASAP1 inh: 29*; sPLA2-III inh: 5; PLC-gamma1 inh: 7

How did Cc1ccc(NC(=O)CN(C)C(=O)CSc2nncn2C)cc1 do in these assays?
ARFGAP1 inhibitor: 8; PLC-beta3 inh: -4; ASAP1 inh: 1; sPLA2-III inh: 0; PLC-gamma1 inh: 1

How did CCC(C)Nc1nc(-c2c[nH]c3ccccc23)cs1 (stereo not given) do in these assays?
ARFGAP1 inhibitor: 32*; PLC-beta3 inh: -74; ASAP1 inh: 22; sPLA2-III inh: 1; PLC-gamma1 inh: -56

How did O=c1c2[nH]c3ccccc3c2ncn1CCN1CCCCC1 do in these assays?
ARFGAP1 inhibitor: -3; PLC-beta3 inh: -4; ASAP1 inh: 15; sPLA2-III inh: 1; PLC-gamma1 inh: -6

Results for C[C@@H]1O[C@@H](n2c3ccc(Cl)cc3c3ccc4c5cc(Cl)ccc5[nH]c4c32)[C@H](O)[C@H](O)[C@H]1O ?
PLC-beta3 inh: -10; sPLA2-III inh: -6; PLC-gamma1 inh: -7

Results for Nc1ccccc1-c1nc2ccccc2[nH]c1=O ?
ARFGAP1 inhibitor: 2; PLC-beta3 inh: -7; ASAP1 inh: 3; sPLA2-III inh: 3; PLC-gamma1 inh: -2

Results for CO[C@@H]1CN(C)C(=O)c2ccc(NC(=O)c3ccccc3F)cc2OC[C@@H](C)N(CC2CCOCC2)C[C@@H]1C ?
ARFGAP1 inhibitor: -4; PLC-beta3 inh: 11*; ASAP1 inh: 0; sPLA2-III inh: 9; PLC-gamma1 inh: 3

What do the screens show for `NC(=Nc1cccc(F)c1)NC(=O)OCc1ccccc1`?
PLC-beta3 inh: 3; sPLA2-III inh: -5; PLC-gamma1 inh: 0

Results for CCCCCC[C@H](CC)CN(C(=O)Oc1ccccc1)c1ccccc1 ?
PLC-beta3 inh: 0; sPLA2-III inh: 16; PLC-gamma1 inh: -2

Results for CC(C)(C)c1ccc(-c2cn(C[C@H](Cc3ccccc3)n3c(=O)c4ccccc4n3Cc3ccco3)nn2)cc1 ?
PLC-beta3 inh: -32; sPLA2-III inh: 7; PLC-gamma1 inh: -16

What do the screens show for `O=C(NCc1ccccc1)[C@@H]1CCCN1C(=O)[C@H]1CCCN1C(=O)c1ccc(F)c(C(F)(F)F)c1`?
ARFGAP1 inhibitor: 9; PLC-beta3 inh: 4; ASAP1 inh: 6; sPLA2-III inh: 5; PLC-gamma1 inh: 3

How did O=C(NNC(=S)NC(=O)c1ccc(F)cc1)c1ccncc1 do in these assays?
ARFGAP1 inhibitor: 5; PLC-beta3 inh: 2; ASAP1 inh: 11; sPLA2-III inh: 5; PLC-gamma1 inh: -2

How did COc1ccc(CN2CCN(c3cccc(C)c3C)CC2)cc1OC do in these assays?
ARFGAP1 inhibitor: 34*; PLC-beta3 inh: 1; ASAP1 inh: 1; sPLA2-III inh: -7; PLC-gamma1 inh: 0

What do the screens show for `O=C(NCCN1CCc2ccccc2C1)Nc1ccc([N+](=O)[O-])cc1`?
ARFGAP1 inhibitor: 3; PLC-beta3 inh: -4; ASAP1 inh: -5; sPLA2-III inh: 21*; PLC-gamma1 inh: 3
